PAFAH1B2 inh: blocks human PAF acetylhydrolase 1b catalytic subunit 2. 340,000 compounds, 1.2% hits. inhibition, % at 3.39 µM. P68402. recombinant PAFAH1B2, FP-rhodamine activity probe, fluorescence polarization. AID 492953;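 active = inhibition above the mean of all tested compounds plus 3 SD, cut at about 24% in these data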;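 note: 0% = enzyme with DMSO and 100% = wells lacking PAFAH1B2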
Target sequence (P68402 whole entry, looked up): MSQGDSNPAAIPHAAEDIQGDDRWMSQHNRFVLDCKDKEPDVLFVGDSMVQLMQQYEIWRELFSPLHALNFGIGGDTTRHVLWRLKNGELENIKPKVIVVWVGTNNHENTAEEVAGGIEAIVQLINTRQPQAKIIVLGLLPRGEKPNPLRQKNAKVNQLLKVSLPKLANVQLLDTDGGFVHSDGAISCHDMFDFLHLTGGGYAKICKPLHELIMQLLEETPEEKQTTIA
PAFAH2 inh: inhibitors of human PAFAH2; Q99487; recombinant PAFAH2, FP-rhodamine activity probe, fluorescence polarization; inhibition, % at 3.39 µM; 340,000 compounds, 0.99% hits;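 active = inhibition above the mean over all tested compounds plus 3 SD, cut at about 30% in these data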;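 note: inhibitors block probe labeling of enzyme so polarization drops; 0% = enzyme with DMSO and 100% = wells lacking PAFAH2 protein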
ASAP1 inh: blocks human ASAP1-stimulated Arf1 GTP hydrolysis. Q9ULH1. GDP FP detection. inhibition, % at 16.5 µM. 360,000 compounds, 0.19% hits; in the data active = inhibition above about 25%;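 note: 0% = vehicle with enzyme and substrate and 100% = no enzyme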
PAFAH1B3 inh: blocks human PAF acetylhydrolase 1B catalytic subunit 3 | Q15102 | inhibition, % at 3.39 µM | recombinant PAFAH1B3, FP-rhodamine probe, fluorescence polarization | 340,000 compounds, 0.28% hits;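 active = inhibition above the screen-wide average of all tested compounds plus 3 SD, cut at about 25% in these data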;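 note: 0% = enzyme with DMSO only and 100% = wells lacking PAFAH1B3 protein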
Target sequence (Q15102 whole entry, looked up): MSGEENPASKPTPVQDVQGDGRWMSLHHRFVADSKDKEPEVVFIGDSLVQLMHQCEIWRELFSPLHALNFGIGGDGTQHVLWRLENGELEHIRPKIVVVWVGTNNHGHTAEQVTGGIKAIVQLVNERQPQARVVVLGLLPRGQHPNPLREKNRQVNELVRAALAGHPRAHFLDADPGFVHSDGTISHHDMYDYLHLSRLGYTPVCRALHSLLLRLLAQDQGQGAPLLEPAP
ARFGAP1 inh: inhibitors of rat ARFGAP1. Q62848. Arfgap1-stimulated ARF1 GTP hydrolysis, GDP FP detection. inhibition, % at 16.5 µM. 360,000 compounds, 0.26% hits;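 active = inhibition above a per-plate limit, mean inhibition of low control wells plus 3 SD, cut at about 25% in these data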;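 note: 0% = DMSO wells with enzyme and 100% = wells lacking Arfgap1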
Target sequence (Q62848 1-136 limits assumed): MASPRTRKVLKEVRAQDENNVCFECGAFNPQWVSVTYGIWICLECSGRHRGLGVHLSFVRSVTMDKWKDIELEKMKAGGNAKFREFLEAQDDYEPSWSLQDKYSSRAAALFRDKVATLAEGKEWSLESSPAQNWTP
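Replicates: Single well per compound | Assay system: Truncated rat Arfgap1 GAP domain | Control set: No-Arfgap1 wells (100%) versus DMSO full-reaction wells (0%) | Times: Enzyme reaction 120 min at 25 °C after 20 min preincubation | Reagent: Human ARF1(Δ1-17)-GTP substrate | Measured by: Tracer-displacement fluorescence polarization with EDTA stop, 620/688 nm | Measure: Percent inhibition of Arfgap1-stimulated GTP hydrolysis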
pPAFAH FP inh: pPAFAH (human) enzyme inhibition; Q13093; recombinant pPAFAH, FP-rhodamine probe fluorescence polarization; inhibition, % at 3.39 µM; 330,000 compounds, 1.5% hits;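 active = inhibition above the mean inhibition across the screen plus 3 SD, cut at about 25% in these data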;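 note: inhibitors block binding of the rhodamine activity-based probe so polarization drops; 0% = enzyme with DMSO and 100% = wells lacking pPAFAH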
An asterisk follows results filed as active; . = no result given. In the library only some 2.7% were active in any assay of this set; here they are far more common.

SMILES	PAFAH1B2 inh	PAFAH2 inh	ASAP1 inh	PAFAH1B3 inh	ARFGAP1 inh	pPAFAH FP inh
O=C(O)CCN1C(=O)C2C3CC(C2C1=O)C1C(c2ccccc2)c2sc(=O)[nH]c2SC31 (stereo not given)	83.8*	10.2	0.4	8.2	-4.2	1.1
CC1(C)Cc2c(C#N)c(N)sc(=S)c2CS1	5.8	11.5	-10.0	7.1	9.2	14.3
CCC(=O)Nc1ccc2nc3c(=O)[nH]c(=S)[nH]c3nc2c1	6.8	13.2	6.7	12.5	3.2	26.3*
CN(C)C(=O)CCc1ccc2c3c([nH]c2c1)[C@]1(C)[C@@H](C(=O)N2CCCCC2)C[C@H](CC(=O)NC(C)(C)C)C(=O)N1CC3	0.1	-1.4	-0.8	3.6	1.6	-4.6
O=C(NCc1ccc(F)cc1)C1CCCN(S(=O)(=O)c2ccc(Br)s2)C1 (stereo not given)	12.1	3.5	2.9	7.5	10.1	6.5
CN1C(=O)C(C)(C)c2cc(S(=O)(=O)N3CCN(c4ccccc4F)CC3)ccc21	4.2	2.6	6.5	6.1	-5.6	0.6
CC(=NNC(=O)c1ccc(NS(=O)(=O)c2ccc(Br)cc2)cc1)c1cccnc1	29.2*	-1.3	-6.5	4.2	-2.9	7.2
CC1CCCCC1NC(=O)COC(=O)C12CC3CC(CC(Cl)(C3)C1)C2 (stereo not given)	35.2*	61.6*	9.3	8.3	-2.3	6.9
COc1ccc(OC)c(NC(=O)CSc2nnc(CNC(=O)COc3ccc(Cl)cc3)o2)c1	27.6*	-1.1	6.2	-1.6	-1.1	0.9
CC(C)c1ccc(S(=O)(=O)/N=C2\C=C(NS(=O)(=O)c3ccccc3)C(=O)c3ccccc32)cc1	22.5	25.5	9.8	-2.1	-12.3	26.4*
C[C@H]1CN(S(=O)(=O)C(C)(C)C)[C@@H](CCO)/C1=C\CCO	.	.	6.2	.	1.0	.
CCN(CC(=O)NCc1ccc(F)cc1)CC(=O)Nc1ccc(Br)cc1F	7.6	5.8	-3.1	5.4	11.7	-6.7
COc1ccccc1CNC(=O)CNC(=O)N1CC(=O)Nc2ccccc21	5.3	0.2	3.6	2.6	2.0	-0.1
Cc1[nH]c2ccccc2c1/C=N/NC(=O)c1cc(-c2cccs2)[nH]n1	10.8	14.2	24.6	22.0	17.9	26.8*
NC(=S)N=Nc1c(O)n(CCCl)c2ccc(Br)cc12	31.9*	3.5	5.9	5.4	2.1	1.6
O=C(CSc1ccc(S(=O)(=O)N2CCCC2)cn1)Nc1ccc([N+](=O)[O-])cc1C(F)(F)F	26.7*	-2.2	-12.8	-4.9	6.3	.
Cc1cc(C)c2c(N)c(C(=O)Nc3c(C)n(C)n(-c4ccccc4)c3=O)sc2n1	2.3	-2.2	6.0	4.7	1.2	0.0
CN(C)c1ccc(C(=O)OCC(=O)Nc2cccc(S(=O)(=O)N3CCCC3)c2)cc1	5.3	85.5*	6.7	3.1	6.5	26.9*
O=C(NNS(=O)(=O)c1ccc(Br)cc1)C1CCCCC1	28.2*	6.8	-9.4	6.2	1.1	0.9
O=C(COC(=O)c1ccc(S(=O)(=O)NCc2ccco2)cc1)Nc1ncc(Cl)cc1Cl	2.3	15.9	-3.2	2.2	1.2	25.1*
Cc1nnc(-c2cccc(Br)c2)c2cn(-c3ccc(Br)cc3)nc12	-0.6	-18.1	10.4	2.3	21.7	3.4
CC(=O)N(C)C[C@@H]1OCc2ccccc2-c2c(n(C)c3ccccc23)C(=O)N([C@@H](C)CO)C[C@@H]1C	.	.	2.3	.	9.6	.
O=C(CSc1ccc(Cl)cc1)NCc1ccncc1	29.4*	-6.2	-2.2	3.7	-3.1	5.0
O=C(Nc1ccc(Cl)cc1)OCC12COCN1COC2	.	.	-3.8	.	-2.5	.
O=C(NN=Cc1ccco1)C(=O)Nc1cccc(C(F)(F)F)c1	.	.	13.6	.	4.6	.
SMILES	PAFAH1B2 inh	PAFAH2 inh	ASAP1 inh	PAFAH1B3 inh	ARFGAP1 inh	pPAFAH FP inh
O=C(COC(=O)c1cccc(S(=O)(=O)NCc2ccccc2)c1)NC1CC1	13.5	26.8	-5.3	12.8	0.3	27.1*
Cn1c(=O)c2c(nc(NC3CCCCC3)n2CC(=O)C23CC4CC(CC(C4)C2)C3)n(C)c1=O	24.6*	6.8	1.0	-6.0	9.0	1.6
Cc1ccc(NC(=O)Cn2c3ccc(F)cc3c3nc4n(c(=O)c32)CCS4)cc1F	-6.5	-15.2	-3.2	-9.0	9.6	0.0
Cc1ccc(CNC(=O)Cn2c(=O)n(CC(=O)N3CCCCC3)c(=O)c3sccc32)cc1	7.9	-2.3	4.8	7.6	7.9	2.4
CCOC(=O)c1ccccc1NC(=O)COC(=O)CC1CCCCC1	-1.0	0.9	-9.6	1.6	6.0	1.7
Oc1ccc2cc(Br)ccc2c1CN1CCCC1	15.9	-3.9	-4.3	8.4	3.9	6.3
Cc1ccc(C)c(NC(=O)CN(C)C(=O)c2ccc3[nH]c4c(c3c2)CC(C)CC4)c1 (stereo not given)	40.4*	2.6	9.9	5.2	4.0	7.8
COc1ccc(OC)c(C(=O)NC(CC(N)=O)c2ccc(NCc3ccccn3)c([N+](=O)[O-])c2)c1 (stereo not given)	1.5	-3.2	2.5	10.6	6.3	5.7
O=C(O)c1ccc(N/N=C/C2=C(N3CCOCC3)C(=C\c3ccccc3)/CC2)cc1	4.2	8.5	-2.9	8.1	-14.3	28.2*
CCN(CC)S(=O)(=O)c1cccc(NC(=O)COC(=O)C2COc3ccccc3O2)c1 (stereo not given)	4.3	1.9	-14.2	0.1	-1.4	10.1
NS(=O)(=O)c1ccc(NCCCn2ccnc2)c([N+](=O)[O-])c1	-1.1	2.3	-5.1	-0.7	-5.3	3.3
CCc1ccc(S(=O)(=O)/N=C2\C=C(NS(=O)(=O)c3ccccc3)C(=O)c3ccccc32)cc1	0.3	34.1*	10.6	5.6	-2.1	.
CC(/C=C1\SC(=S)N(NS(=O)(=O)c2ccccc2)C1=O)=C\c1ccccc1	38.8*	7.2	-4.1	8.6	-25.0	10.4
C/C(=N\OC(=O)c1ccc(OC(C)C)cc1)c1ccc(C)c(C)c1	-0.3	23.4	-9.3	3.7	-12.0	27.6*
O=C(O)c1ccc(N/N=C/c2ccc(-c3ccc(Br)cc3)o2)cc1	9.7	13.0	-15.1	8.3	-3.4	26.8*
COc1cc2ccccc2cc1C(=O)N1CCN(c2ccccn2)CC1	1.3	-1.0	-2.9	1.6	0.7	-1.7
O=C(CNC(c1ccccc1)c1ccccc1)Nc1ccccc1Br	3.6	6.0	5.6	-2.8	-1.5	32.3*
O=C(COC(=O)c1sc2cc(Cl)ccc2c1Cl)Nc1ncc(Cl)cc1Cl	.	.	-4.6	.	2.5	16.5
Cc1ccc(S(=O)(=O)N2[C@H](CC(=O)c3cccc4ccccc34)OC[C@@H]2C(C)C)cc1	.	.	-3.7	.	-19.8	.
Cc1cc2oc(C(=O)N3CCN(Cc4ccccc4)CC3)c(C)c2cc1C	4.8	0.6	9.7	-0.4	3.1	25.6*
Cc1sc(N(C(=O)CCc2ccccc2)c2ccc(C(=O)O)cc2)nc1-c1ccccc1	34.3*	3.8	8.9	6.5	-20.6	25.3*

Assay outcomes deposited in PubChem by The Scripps Research Institute Molecular Screening Center.
